Assay results of several laboratories.
Each line is one published result; the experiments were not run side by side.
Target: Histamine H1 receptor (HRH1, Homo sapiens, UniProt P35367)
Technique: radioligand

The Ki of `Clc1ccc(CCCOCCCN2CCCCC2)cc1` is reported as > 10 µM (ligand displacement; cell membranes).
The Ki of `CNc1nc2cc(OCCCCN3CCC(c4cccc(Cl)c4Cl)CC3)ccc2s1` is reported as 0.028 µM (ligand displacement).
The Ki of `CN(C)c1ccc(/C=C2\CCc3ccc(OCCCN4CCCCC4)cc3C2=O)cc1` is reported as 2.14 µM (ligand displacement; cell membranes).
`CN(C)CCOC1c2ccccc2CCc2ccccc21` has a Ki of 0.00126 µM (cell-free assay).
`CN(C)c1ccc(/C=C2\CCc3ccc(OCc4ccc(OCCCN5CCCCC5)cc4)cc3C2=O)cc1` gave a Ki of 4.23 µM (ligand displacement; cell membranes).
With `CC(C)c1nc2cc(OCCCCN3CCN(c4cccc5c4OCCO5)CC3)ccc2s1` the Ki was 0.052 µM (ligand displacement).
`CN(C)c1ccc(/C=C/C=C2\CCc3ccc(OCc4ccc(OCCCN5CCCCC5)cc4)cc3C2=O)cc1` has a Ki of 1.84 µM (ligand displacement; cell membranes).
The Ki of `CN1CCC(C2c3ccccc3CCc3ccccc32)CC1` is reported as 0.000631 µM (cell-free assay).
With `CCCCCCCNCCCc1ccc([N+](=O)[O-])cc1` the Ki was 9.2 µM (ligand displacement).
The Ki of `CN1CCC(=C(c2ccccc2)c2ccccc2)CC1` is reported as 0.00316 µM (cell-free assay).
The Ki of `CN(C)c1ccc(/C=C/C=C2\CCc3cc(OCc4ccc(OCCCN5CCCCC5)cc4)ccc3C2=O)cc1` is reported as 1.37 µM (ligand displacement; cell membranes).
`CN1CCN(C2c3ccccc3CCc3ccccc32)CC1` gave a Ki of 0.002 µM (cell-free assay).
`N#Cc1cc(Cn2c(N3CCCC3)nc3ccccc32)ccc1F` has a Ki of 2.57 µM (cell-free assay).
